hERG rescue – shields human hERG channel from block by proarrhythmic agents. hit rate 0.51% among 310,000. AID 1511. activation (rescue from dofetilide block), less the hit threshold, % at 10 µM. CHO-hERG, FluxOR thallium flux, dofetilide IC70 present;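 active means activation above the mean of controls blocked by dofetilide plus 5 SD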;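 further: thallium influx through hERG after potassium depolarization seen as dye fluorescence rise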
KCNQ1 act – potentiators or activators of human KCNQ1 potassium channel; hit rate 0.35% among 310,000; CHO-K1 KCNQ1, thallium flux FluxOR fluorescence; stronger effect = higher value; B-score at 10 µM; AID 2648; P51787;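 active means fluorescence ratio B-score, a plate-corrected score, at least three library SD, with initial intensity B-score within 5 SD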
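Schedule – 37 °C overnight plating, 90-min dark dye load, 20-min compound pretreatment · System – stable KCNQ1 CHO-K1 line · Probe or stimulus – thallium- and potassium-containing depolarizing buffer · Measured by – kinetic FluxOR fluorescence, 10 s baseline plus 110 s post-stimulus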
KCNK3 block – human KCNK3 channel inhibition, primary screen | O14649 | CHO-KCNK3 thallium flux, FluxOR fluorescence; stronger effect = lower value | B-score at 10 µM | hit rate 0.84% among 340,000;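 active means B-score under library mean minus 4 SD, starting fluorescence ratio at most library mean plus 5 SD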;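 further: more negative B-score means stronger inhibition of thallium flux through KCNK3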
KCNQ1 inh – blocks the human KCNQ1 potassium channel. P51787. CHO-K1 KCNQ1, FluxOR thallium flux fluorescence; stronger effect = higher value. B-score at 10 µM. hit rate 1.3% among 310,000. AID 2642;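 active means compounds whose thallium flux B-score, printed positive for inhibition, exceeds three library SD while starting fluorescence stays within three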;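 further: channel opened by potassium depolarization with thallium stimulus after 20 min compound exposure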
KCNK9 inh – human KCNK9 channel inhibition; B-score at 10 µM; hit rate 1.2% among 310,000; HEK293 KCNK9, FluxOR thallium flux fluorescence; stronger effect = lower value; Q9NPC2; AID 488922;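 active means ratio B-score over 3 SD below the library mean, with starting fluorescence within 5 SD of its mean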;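 further: negative B-score means less thallium flux so channel inhibition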
KCNK9 inh conf – confirmation of human KCNK9 potassium channel inhibitors; shares compounds with KCNK9 inh; HEK293 KCNK9 cells, FluxOR thallium flux fluorescence; inhibition, % at 10 µM; hit rate 43% among 4,900; AID 492992;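 active means thallium signal inhibited by more than 5 SD of the compound-free buffer control wells, on both duplicate plates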;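 further: 0% = assay buffer control wells without compound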
Kir21 sel – selectivity of KCNK9 modulators against mouse Kir2.1. shares compounds with KCNK9 inh. Kir2.1 cells, FluxOR thallium flux fluorescence. inhibition, % at 10 µM. hit rate 4% among 4,900;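 active means thallium signal drop more than 5 SD beyond the mean of the no-compound control wells, seen in both duplicate plates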;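 further: signal is fluorescence rise after thallium addition divided by baseline fluorescence; plate controls were assay buffer only for no effect and full block by chlorpromazine control for full effect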
HEK293 Tl ctr – second counter-screen for KCNK9 modulators: effect in non-induced cells. shares compounds with KCNK9 inh. non-induced KCNK9-HEK293, FluxOR thallium flux. inhibition, % at 10 µM. hit rate 40% among 4,900;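 active means thallium signal drop beyond 5 SD of the untreated control mean, on both duplicate plates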;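 further: plate controls were buffer only IC0 wells for no effect and SID17386958 at its maximal inhibitory level for full effect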
KCNK3 confirm – human KCNK3 channel inhibition, confirmation assay. shares compounds with KCNK3 block. CHO-KCNK3 thallium flux, FluxOR fluorescence; 0% buffer, 100% carvedilol maximal block. ratio percent of control, % at 10 µM. hit rate 99% among 2,400. AID 651638;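 active means ratio percent of control, averaged over triplicates, above buffer control mean plus 5 SD, cut at about 64% in these data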;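 further: ratio is the fluorescence rise from min to max over baseline after thallium stimulus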
KCNK3 noninduced – activity in cells without induced KCNK3 expression. hit rate 40% among 2,400. non-induced KCNK3 parental cells, FluxOR thallium flux; stronger effect = lower value. shares compounds with KCNK3 block. AID 651747. thallium flux ratio (lower = more inhibition) at 10 µM;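 active means thallium flux ratio, averaged over three wells, more than 5 SD below the buffer control mean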;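 further: host cells are CHO cells without KCNK3 induction; ratio is peak minus trough fluorescence over baseline then normalized to buffer controls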
An asterisk follows results filed as active; i = inactive; nt = not tested or not shown. This is a sample that favours compounds with a hit; in the whole collection about 3.1% have one here.

SMILES	hERG rescue	KCNQ1 act	KCNK3 block	KCNQ1 inh	KCNK9 inh	KCNK9 inh conf	Kir21 sel	HEK293 Tl ctr	KCNK3 confirm	KCNK3 noninduced
CC1(C)CC(=O)CC2(C1)NCC(c1ccccc1)c1c2[nH]c2ccccc12 (centres undefined)	-4	i	-9.3*	i	-15*	64%*	i	34%*	99*	i
CC1(C)Cc2cccc(C(=O)Nc3ccc(Cl)cc3)c2O1	-10	i	-12*	i	-11*	46%*	i	i	89*	0.16*
CCOc1cccc2sc(N(CCN(C)C)C(=O)c3ccc4ccccc4c3)nc12	-23	i	-9.6*	i	-9.4*	36%*	i	i	118*	i
COC(=O)C1=C(C)N=C2SC(C#N)=C(N)N2C1c1ccc(OC)cc1 (centres undefined)	-6	i	-10*	i	-8.9*	50%*	i	i	112*	i
O=C(Nc1cccc(Cl)c1)N1CCN(C2c3ccccc3-c3ccccc32)CC1	-7	i	i	i	i	nt	nt	nt	nt	nt
C#CCN(Cc1ccco1)C(=O)c1cc(COc2ccc(F)cc2Cl)on1	-7	i	-11*	i	-9.3*	i	i	34%*	115*	0.15*
CNc1cc(CSC)nc(SCc2ccc(Cl)cc2Cl)n1	-4	i	-9.2*	i	-12*	56%*	i	50%*	142*	0.15*
Cc1cccc(C(=O)Nc2cc(S(=O)(=O)N3CCOCC3)ccc2N2CCCCC2)c1	nt	nt	i	nt	nt	nt	nt	nt	nt	nt
O=C(Nc1ccccc1-c1nnc(SCc2ccc(Cl)cc2Cl)o1)c1ccccc1	-8	i	i	i	i	nt	nt	nt	nt	nt
CC(C)CN(CC(C)C)C1=N/C(=C\c2ccco2)C(=O)N1c1ccccc1	-7	i	-9.2*	i	-9.8*	56%*	i	46%*	125*	i
Cc1occc1-c1nnc(SCC(=O)c2cc3ccccc3oc2=O)o1	-8	i	i	i	i	nt	nt	nt	nt	nt
CC1CCCN(S(=O)(=O)c2ccc([N+](=O)[O-])cc2)C1 (centres undefined)	-4	i	i	i	i	nt	nt	nt	nt	nt
N#C/C(=C/C1=C(N2CCOCC2)C(=C/c2ccc(Cl)cc2Cl)/CC1)C(=O)Nc1ccccc1F	nt	nt	i	nt	nt	nt	nt	nt	nt	nt
CCOC(=O)N1CCN(c2nc(-c3cccs3)nc3ccccc23)CC1	-6	i	-10*	i	-8.9*	i	i	i	104*	0.15*
O=C(COC(=O)Cc1ccc(F)cc1)NC(=O)c1ccccc1	-15	i	i	i	i	nt	nt	nt	nt	nt
O=C(NNC(=O)c1cccnc1)Nc1ccc([N+](=O)[O-])cc1	-8	i	i	i	i	nt	nt	nt	nt	nt
CCOC(=O)c1c(NC(=O)CSc2nnc(C)s2)sc2c1CCCCC2	-1	i	-9.8*	i	-9.4*	37%*	i	48%*	121*	0.16*
CS(=O)(=O)CCC(C(=O)O)N1C(=O)c2ccc(Oc3ccc(Cl)cc3)cc2C1=O (centres undefined)	-8	i	i	i	i	nt	nt	nt	nt	nt
O=S(=O)(c1ccccc1)N1CCN=C1SCc1ccccc1Cl	-3	i	-11*	i	-9.7*	34%*	i	44%*	114*	i
COc1ccccc1C(=O)Nc1ccc(S(=O)(=O)N(C)c2ccccc2)cc1	-2	i	-9.3*	i	-9.1*	48%*	i	i	106*	i
COc1ccc(-c2ccc(SCC(=O)c3ccc(F)cc3)nn2)cc1OC	-19	i	-9.8*	i	-15*	64%*	i	i	118*	i
COc1ccc(NC(=S)N(CCN2CCCCC2)Cc2ccco2)cc1	-21	i	i	i	i	nt	nt	nt	nt	nt
